Measured values from different studies.
Organism: Trypanosoma brucei
Observed: parasite growth

With `COC(=O)C1CCN(C(=O)c2ccc(N(CCO)Cc3cnc4nc(N)nc(N)c4n3)cc2)CC1` the inhibition was 9% (resazurin; 10 µM, 72 h).
With `CCCN1CCC(c2ccc(Nc3nc(Nc4cc(F)ccc4C(N)=O)c4cc[nH]c4n3)c(OC)c2)CC1` the EC50 was 1580 nM.
For `COc1ccc(CNC(=O)c2ccc(CNCc3cnc4nc(N)nc(N)c4n3)cc2)cc1OC`, the inhibition was 36% (resazurin; 10 µM, 72 h).
For `Cc1ccc2nc(-c3ccc(F)c(F)c3)c(CN3CCC(Cc4ccccc4)CC3)n2c1`, the EC50 was 16600 nM (48 h).
With `COC(=O)C1CCN(C(=O)c2ccc(NCc3cnc4nc(N)nc(N)c4n3)cn2)CC1` the inhibition was 10% (resazurin; 10 µM, 72 h).
With `COc1cc2c(cc1Nc1nc(Nc3ccsc3C(N)=O)c3cc[nH]c3n1)N(C(=O)CN(C)C)CCC2` the EC50 was 631 nM.
With `CCOC(=O)C1CCN(C(=O)c2ccc(N(C)Cc3cnc4nc(N)nc(N)c4n3)cc2)CC1` the inhibition was 47% (resazurin; 10 µM, 72 h).
`OC1c2ccccc2CCc2ccccc21` has an EC50 of 51300 nM.
`COc1c(Br)cc(Br)cc1CN[C@H]1CCCN(c2nc3nc(Cl)ccc3[nH]2)C1` has an EC50 of 40 nM.
For `N=C(N)c1ccc(OCCCCCOc2ccc(C(=N)N)cc2)cc1`, the EC90 was 0.0062 µM.
For `COc1cc(Nc2ncc3c(C)nc(-c4cccc(Oc5ccccc5)c4)n3n2)cc(OC)c1OC`, the EC50 was 794 nM.
The EC90 of `Cc1ccc2nc(-c3ccc(F)c(F)c3)c(CN3CCN(C4CCCCC4)CC3)n2c1` is reported as > 20 µM (48 h).
`CS(=O)(=O)CCNCc1cc(-c2cc3c(Nc4ccc(OCc5cccc(F)c5)c(Cl)c4)ncnc3s2)cs1` gave an EC50 of 794 nM.
`COC(=O)C1CCN(C(=O)c2ccc(SCc3cnc4nc(N)nc(N)c4n3)nc2)CC1` has an inhibition of 16% (resazurin; 10 µM, 72 h).
With `ClCCOC1c2ccccc2CCc2ccccc21` the EC50 was 27900 nM.
The IC50 of `O=C(Cn1ccnc1[N+](=O)[O-])NCc1ccccc1` is reported as 96000 nM.
`NC(=O)C1CCN(C(=O)c2ccc(NCc3cnc4nc(N)nc(N)c4n3)cc2)CC1` gave an inhibition of 12% (resazurin; 10 µM, 72 h).
`NS(=O)(=O)c1ccc(Nc2cc(-c3ccc(O)c(F)c3)n[nH]2)cc1` gave an EC50 of 6310 nM.
The EC90 of `Cc1ccc2nc(-c3ccc(Cl)cc3)cn2c1` is reported as > 20 µM (48 h).
`CS(=O)(=O)CCNCc1ccc(-c2ccc3ncnc(Nc4ccc(OCc5cccc(F)c5)c(C(F)(F)F)c4)c3c2)o1` has an EC50 of 2000 nM.
`COC(=O)C1CCN(C(=O)Cc2ccc(NCc3cnc4nc(N)nc(N)c4n3)cc2)CC1` has an inhibition of 23% (resazurin; 10 µM, 72 h).
`COc1ccc(-c2oc3ncnc(N)c3c2-c2ccc(NC(=O)Nc3cc(C(F)(F)F)ccc3F)cc2)cc1` has an EC50 of 1580 nM.
For `Cc1cc(NC(=O)Nc2ccc3c(c2)OC(F)(F)O3)cc(C(F)(F)F)n1`, the IC50 was 5100 nM (RHODESIENSE STIB900).
`Cc1ccc(C(=O)Nc2ccc(S(=O)(=O)O)c3cc(S(=O)(=O)O)cc(S(=O)(=O)O)c23)cc1NC(=O)c1cccc(NC(=O)Nc2cccc(C(=O)Nc3cc(C(=O)Nc4ccc(S(=O)(=O)O)c5cc(S(=O)(=O)O)cc(S(=O)(=O)O)c45)ccc3C)c2)c1` has an IC50 of 50 nM (resazurin; RHODESIENSE).
For `Fc1ccc(-c2ncn(C3CCNCC3)c2-c2ccnc(Oc3ccc(Oc4ccccc4)cc3)n2)cc1`, the EC50 was 794 nM.
The EC50 of `N=C(N)c1ccc(OCCCCCOc2ccc(C(=N)N)cc2)cc1` is reported as 5.4 nM.
The IC50 of `N=C(N)c1ccc(OCCCCCOc2ccc(C(=N)N)cc2)cc1` is reported as 1.8 nM (resazurin; RHODESIENSE STIB900).
With `O=C(Nc1ccc2c(c1)B(O)OC2)Nc1ccc(F)c(C(F)(F)F)c1` the IC50 was 520 nM (RHODESIENSE STIB900).
For `CN(Cc1cnc2nc(N)nc(N)c2n1)c1ccc(C(=O)N2CCCCC2)cc1`, the inhibition was 48% (resazurin; 10 µM, 72 h).
`CONC(=O)CN1C(=O)CNC2(C1=O)C1CC3CC(C1)CC2C3` (stereo not shown) gave an IC50 of 542000 nM (pH 7.4, blood stage).
The IC50 of `CCS(=O)(=O)N(C)c1ccc(NC(=O)c2cccc(C(=N)N)c2)cc1OCc1ccc(C(=N)N)cc1` is reported as 500 nM.
